Source: ChEMBL document CHEMBL1126550, “Nanomolar-affinity, non-peptide oxytocin receptor antagonists” (J Med Chem, 1993)

Columns and labels:
[1] = biological target: T1, Oxytocin receptor (Rattus norvegicus, UniProt P70536); test: Inhibition of radioligand [3H]oxytocin binding at the oxytocin (OT) receptor in rat uterine tissue
T1 sequence (P70536 whole entry): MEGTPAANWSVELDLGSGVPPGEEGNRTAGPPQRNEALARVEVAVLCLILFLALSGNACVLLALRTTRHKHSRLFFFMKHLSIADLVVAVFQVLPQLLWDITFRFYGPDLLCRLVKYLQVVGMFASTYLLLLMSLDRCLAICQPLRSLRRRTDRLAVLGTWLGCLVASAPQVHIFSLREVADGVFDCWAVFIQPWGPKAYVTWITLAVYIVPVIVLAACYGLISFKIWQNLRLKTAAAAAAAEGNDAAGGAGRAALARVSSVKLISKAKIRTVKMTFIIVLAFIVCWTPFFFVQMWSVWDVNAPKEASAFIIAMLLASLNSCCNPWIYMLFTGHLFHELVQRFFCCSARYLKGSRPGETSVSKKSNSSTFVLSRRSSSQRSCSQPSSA
Method in brief: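 Uteri taken from rats given diethylstilbestrol dipropionate (0.3 mg/kg ip, 18–24 h before), crude membranes. 1 nM [3H]OT (30–60 Ci/mmol), equilibrium 60 min at 22 °C in 50 mM Tris-HCl, 5 mM MgCl2, 0.1% BSA, pH 7.4. Nonspecific binding with 1 mM unlabeled OT. Filtered on glass fiber. Initial single-concentration screen, then IC50 from seven concentrations by linear regression.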

[2] = biological target: Vasopressin V1 receptor (Rattus norvegicus, UniProt P48974+P30560); test: Inhibition of radioligand [3H]AVP binding to the vasopressin V1 receptor in rat liver tissue
Method in brief: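 Crude membranes from male rat liver (V1 sites) competed with 1 nM [3H]AVP (80–90 Ci/mmol). Equilibrium 30 min, 30 °C, buffer 100 mM Tris-HCl, 5 mM MgCl2, 0.1% BSA, 50 μM PMSF, 50 μg/mL bacitracin, pH 8.0. 10 μM unlabeled AVP for nonspecific binding. Filtration through glass-fiber filters. IC50 from linear regression over seven concentrations.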

[3] = biological target: Vasopressin V2 receptor (Rattus norvegicus, UniProt Q00788); test: Inhibition of radioligand [3H]-AVP binding to the vasopressin V2 receptor in rat kidney tissue
Vasopressin V2 receptor, sequence (Q00788 whole entry): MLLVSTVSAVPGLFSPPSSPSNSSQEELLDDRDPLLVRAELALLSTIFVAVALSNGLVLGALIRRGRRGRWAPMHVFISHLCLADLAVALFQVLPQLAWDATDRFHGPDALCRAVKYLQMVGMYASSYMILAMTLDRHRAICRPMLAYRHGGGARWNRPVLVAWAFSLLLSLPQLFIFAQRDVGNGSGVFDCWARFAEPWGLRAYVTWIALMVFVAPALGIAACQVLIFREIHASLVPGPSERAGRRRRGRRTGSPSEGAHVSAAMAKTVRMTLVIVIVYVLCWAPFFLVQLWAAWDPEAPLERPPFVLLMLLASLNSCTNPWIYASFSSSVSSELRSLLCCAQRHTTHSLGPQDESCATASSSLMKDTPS
Method in brief: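 [3H]AVP (80–90 Ci/mmol) at 2 nM competed on crude membranes from male rat kidney medulla (V2 sites). Equilibrium 30 min at 30 °C in 100 mM Tris-HCl, 5 mM MgCl2, 0.1% BSA, 50 μM PMSF, 50 μg/mL bacitracin, pH 8.0. Nonspecific binding with 10 μM unlabeled AVP. Glass-fiber filtration. IC50 by linear regression of % inhibition vs log concentration, seven concentrations.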

Row | Compound | IC50 [1] [nM] | IC50 [2] [nM] | IC50 [3] [nM]
1 | CC1(C)[C@@H]2CC[C@@]1(CS(=O)(=O)N1CCC3(C=Cc4ccccc43)CC1)[C@@](O)(CN1C(=O)CCC1=O)C2 | 110 | 3000 | > 3000
2 | CC1(C)[C@@H]2CC[C@@]1(CS(=O)(=O)N1CCC3(CCc4ccccc43)CC1)[C@H](NC(=O)Cc1c[nH]cn1)C2 | 830 | 5100 | 13000
3 | CCCS(=O)(=O)N[C@H]1C[C@H]2CC[C@]1(CS(=O)(=O)N1CCC3(CCc4ccccc43)CC1)C2(C)C | 310 | > 1000 | 10000
4 | CC1(C)[C@@H]2CC[C@@]1(CS(=O)(=O)N1CCC3(CCc4ccccc43)CC1)[C@@H](N1CCNC1=O)C2 | 100 | > 300 | > 3000
5 | CC(C)[C@@H](N)C(=O)N[C@H]1C[C@H]2CC[C@]1(CS(=O)(=O)N1CCC3(CCc4ccccc43)CC1)C2(C)C | 110 | 3000 | > 3000
6 | CC1(C)[C@@H]2CC[C@@]1(CS(=O)(=O)N1CCC3(CCc4ccccc43)CC1)[C@@H](NC(=O)/C=C/c1c[nH]cn1)C2 | 150 | 5200 | 20000
7 | CC1(C)[C@@H]2CC[C@@]1(CS(=O)(=O)N1CCC3(CCc4ccccc43)CC1)[C@@H](NC(=O)CC1CCCNC1)C2 (stereo partly drawn) | 130 | 1500 | 12000
8 | CC1(C)[C@@H]2CC[C@@]1(CS(=O)(=O)N1CCC3(CCc4ccccc43)CC1)[C@@H](NC(=O)Cc1ccncc1)C2 | 120 | > 1000 | 10000
9 | CC1(C)[C@@H]2CC[C@@]1(CS(=O)(=O)N1CCC3(CCc4ccccc43)CC1)[C@H](NC(=O)Cc1ccccc1)C2 | 1000 | > 1000 | 10000
10 | CC1(C)[C@@H]2CC[C@@]1(CS(=O)(=O)N1CCC3(C=Cc4ccccc43)CC1)[C@@](O)(CCNC(=O)c1ccccc1)C2 | 220 | 4600 | 23000
11 | CC1(C)[C@@H]2CC[C@@]1(CS(=O)(=O)N1CCC3(CCc4ccccc43)CC1)[C@@H](NC(=O)Cc1[nH]cnc1Br)C2 | 110 | 8100 | 15000
12 | CC1(C)[C@H]2CC[C@]1(CS(=O)(=O)N1CCC3(CCc4ccccc43)CC1)[C@H](NC(=O)Cc1c[nH]cn1)C2 | 1200 | > 3000 | > 3000
13 | CC1(C)[C@@H]2CC[C@@]1(CS(=O)(=O)N1CCC3(CCc4ccccc43)CC1)/C(=N\O)C2 | 450 | 3200 | 13000
14 | CC1(C)[C@@H]2CC[C@@]1(CS(=O)(=O)N1CCC3(C=Cc4ccccc43)CC1)[C@@](O)(CNC(=O)C1CN3CCC1CC3)C2 (stereo partly drawn) | 57 | 470 | 6100
15 | CC1(C)[C@@H]2CC[C@@]1(CS(=O)(=O)N1CCC3(CCc4ccccc43)CC1)[C@@H](NC(=O)CCCc1ccccc1)C2 | 570 | > 1000 | > 10000
16 | CC1(C)[C@@H]2CC[C@@]1(CS(=O)(=O)N1CCC3(C=Cc4ccccc43)CC1)[C@@](O)(CCNC(=O)c1ccccn1)C2 | 120 | > 1000 | > 1000
17 | CC1(C)[C@@H]2CC[C@@]1(CS(=O)(=O)N1CCC3(CCc4ccccc43)CC1)[C@@H](N1C(=O)NC(=O)C1=O)C2 | 180 | 9200 | 16000
18 | CC(C)C[C@@H](N)C(=O)N[C@H]1C[C@H]2CC[C@]1(CS(=O)(=O)N1CCC3(CCc4ccccc43)CC1)C2(C)C | 580 | > 3000 | > 3000
19 | CC1(C)[C@@H]2CC[C@@]1(CS(=O)(=O)N1CCC3(C=Cc4ccccc43)CC1)[C@@](O)(CNC(=O)CC13CC4CC(CC(C4)C1)C3)C2 | 480 | > 3000 | > 3000
20 | CC(=O)N[C@@H]1C[C@H]2CC[C@]1(CS(=O)(=O)N1CCC3(CCc4ccccc43)CC1)C2(C)C | 1200 | 10000 | > 10000
21 | CC1(C)[C@@H]2CC[C@@]1(CS(=O)(=O)N1CCC3(CCc4ccccc43)CC1)[C@@H](NC(=O)Cc1nnn[nH]1)C2 | 220 | > 3000 | > 3000
22 | CC1(C)[C@@H]2CC[C@@]1(CS(=O)(=O)N1CCC3(C=Cc4ccccc43)CC1)[C@@](O)(CCNC(=O)c1cccnc1)C2 | 97 | 1900 | 6000
23 | CC1(C)[C@@H]2CC[C@@]1(CS(=O)(=O)N1CCC3(CCc4ccccc43)CC1)[C@@H](NC(=O)CCc1cccnc1)C2 | 180 | > 3000 | > 3000
24 | CC1(C)[C@@H]2CC[C@@]1(CS(=O)(=O)N1CCC3(CCc4ccccc43)CC1)[C@@H](NC(=O)Cn1cnnn1)C2 | 140 | > 1000 | 10000

Results, then the compound that gave them:

Row | IC50 [1] [nM] | IC50 [2] [nM] | IC50 [3] [nM] | Compound
25 | 14 | 710 | 2100 | CC1NC(=O)N([C@H]2C[C@H]3CC[C@]2(CS(=O)(=O)N2CCC4(CCc5ccccc54)CC2)C3(C)C)C1=O (stereo partly drawn)
26 | 60 | 3000 | > 3000 | CC(C(=O)N[C@H]1C[C@H]2CC[C@]1(CS(=O)(=O)N1CCC3(CCc4ccccc43)CC1)C2(C)C)c1cn(C)cn1 (stereo partly drawn)
27 | 21 | 1100 | 3800 | CC1(C)[C@@H]2CC[C@@]1(CS(=O)(=O)N1CCC3(CCc4ccccc43)CC1)[C@@H](N1C(=O)C3CCC(=N)N3C1=O)C2 (stereo partly drawn)
28 | 36 | > 300 | > 300 | CC1(C)[C@@H]2CC[C@@]1(CS(=O)(=O)N1CCC3(CCc4ccccc43)CC1)[C@@H](N1C(=O)NC(Cc3cccnc3)C1=O)C2 (stereo partly drawn)
29 | 90 | > 300 | 3000 | CC1(C)[C@@H]2CC[C@@]1(CS(=O)(=O)N1CCC3(C=Cc4ccccc43)CC1)[C@@](O)(CNC(=O)[C@@H](N)CCC(N)=O)C2
30 | 53 | 890 | 4500 | CC1(C)[C@@H]2CC[C@@]1(CS(=O)(=O)N1CCC3(C=Cc4ccccc43)CC1)[C@@](O)(CNC(=O)Cc1cccnc1)C2
31 | 80 | 1700 | 6200 | CC1(C)[C@@H]2CC[C@@]1(CS(=O)(=O)N1CCC3(CCc4ccccc43)CC1)[C@@H](NC(=O)C(N)CCCO)C2 (stereo partly drawn)
32 | 65 | 4500 | 9400 | Cn1cnc(CC(=O)N[C@H]2C[C@H]3CC[C@]2(CS(=O)(=O)N2CCC4(CCc5ccccc54)CC2)C3(C)C)c1
33 | 35 | 480 | 5100 | CC1(C)[C@@H]2CC[C@@]1(CS(=O)(=O)N1CCC3(C=Cc4ccccc43)CC1)[C@@](O)(CNC(=O)Cc1ccncc1)C2
34 | 92 | > 3000 | > 3000 | CC1(C)[C@@H]2CC[C@@]1(CS(=O)(=O)N1CCC3(CCc4ccccc43)CC1)[C@@H](NC(=O)C1CNC(=O)N1)C2 (stereo partly drawn)
35 | 60 | 1700 | 5500 | CC1(C)[C@@H]2CC[C@@]1(CS(=O)(=O)N1CCC3(CCc4ccccc43)CC1)[C@@H](N1CCC(N)C1=O)C2 (stereo partly drawn)
36 | 30 | 2100 | 1500 | CCN(CC)C(CCS(C)(=O)=O)C(=O)N[C@H]1C[C@H]2CC[C@]1(CS(=O)(=O)N1CCC3(CCc4ccccc43)CC1)C2(C)C (stereo partly drawn)
37 | 14 | 960 | 2700 | CN1CC(=O)N([C@H]2C[C@H]3CC[C@]2(CS(=O)(=O)N2CCC4(CCc5ccccc54)CC2)C3(C)C)C1=O
38 | 4.1 | 440 | 1100 | CC1(C)[C@@H]2CC[C@@]1(CS(=O)(=O)N1CCC3(CCc4ccccc43)CC1)[C@@H](NC(=O)C(CCS(C)(=O)=O)NC(=O)CN)C2 (stereo partly drawn)
39 | 6.7 | 120 | 450 | CC1(C)[C@@H]2CC[C@@]1(CS(=O)(=O)N1CCC3(CCc4ccccc43)CC1)[C@@H](N1C(=O)NC(CNc3n[nH]c(N)n3)C1=O)C2 (stereo partly drawn)
40 | 45 | 1500 | 5500 | CC1(C)[C@@H]2CC[C@@]1(CS(=O)(=O)N1CCC3(CCc4ccccc43)CC1)[C@@H](NC(=O)[C@H](N)Cc1c[nH]cn1)C2
41 | 11 | 910 | 1700 | CC1(C)[C@@H]2CC[C@@]1(CS(=O)(=O)N1CCC3(CCc4ccccc43)CC1)[C@@H](N1C(=O)CCC1=O)C2
